Assay results: ChEMBL document CHEMBL4414574, “Structure-Based Discovery and Development of a Series of Potent and Selective Bromodomain and Extra-Terminal Protein Inhibitors” (J Med Chem, 2019)
Activity calls are given as the source filed them. The calls are words filed in the database; no cut-off is given here.

Key:
CYP2C9 = CYP2C9 (Homo sapiens, UniProt P11712); experiment: Reversible inhibition of CYP2C9 in human liver microsomes at 10 uM using diclofenac as substrate preincubated for 5 mins followed by NADPH generating system addition and measured after 20 mins relative to control; format: ADME; conditions: probe diclofenac
Chain of CYP2C9 (P11712 whole entry): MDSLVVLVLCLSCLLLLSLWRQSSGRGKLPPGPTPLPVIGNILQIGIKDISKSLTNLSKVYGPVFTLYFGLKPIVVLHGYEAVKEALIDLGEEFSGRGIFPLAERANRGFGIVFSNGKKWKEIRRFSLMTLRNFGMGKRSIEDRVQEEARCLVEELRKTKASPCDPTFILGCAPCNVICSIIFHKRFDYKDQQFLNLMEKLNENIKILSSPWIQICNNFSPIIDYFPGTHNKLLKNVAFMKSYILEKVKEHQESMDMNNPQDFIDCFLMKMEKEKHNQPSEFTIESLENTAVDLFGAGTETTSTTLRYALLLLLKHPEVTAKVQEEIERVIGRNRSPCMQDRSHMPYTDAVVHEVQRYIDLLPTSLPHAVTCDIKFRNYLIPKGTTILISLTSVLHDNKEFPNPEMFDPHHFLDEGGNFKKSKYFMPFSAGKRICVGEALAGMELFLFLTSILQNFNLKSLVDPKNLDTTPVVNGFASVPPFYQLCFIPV
Summary of the method: (§1)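 Human liver microsomes 0.2 mg/mL, 100 mM phosphate pH 7.4, 10 μM test compound, probe cocktail (10 μM midazolam, 100 μM testosterone, 10 μM dextromethorphan, 20 μM diclofenac, 100 μM phenacetin, 100 μM mephenytoin); organic solvent <1%; 5 min preincubation at 37 °C, started with NADPH-generating system, 20 min reaction; metabolite formation expressed relative to PBS control.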

[1] = target: Bromodomain-containing protein 2 (Homo sapiens) (UniProt P25440); experiment: Inhibition of BRD2 bromodomain 1 (unknown origin)
Chain of Bromodomain-containing protein 2 (Homo sapiens) (P25440 whole entry, looked up): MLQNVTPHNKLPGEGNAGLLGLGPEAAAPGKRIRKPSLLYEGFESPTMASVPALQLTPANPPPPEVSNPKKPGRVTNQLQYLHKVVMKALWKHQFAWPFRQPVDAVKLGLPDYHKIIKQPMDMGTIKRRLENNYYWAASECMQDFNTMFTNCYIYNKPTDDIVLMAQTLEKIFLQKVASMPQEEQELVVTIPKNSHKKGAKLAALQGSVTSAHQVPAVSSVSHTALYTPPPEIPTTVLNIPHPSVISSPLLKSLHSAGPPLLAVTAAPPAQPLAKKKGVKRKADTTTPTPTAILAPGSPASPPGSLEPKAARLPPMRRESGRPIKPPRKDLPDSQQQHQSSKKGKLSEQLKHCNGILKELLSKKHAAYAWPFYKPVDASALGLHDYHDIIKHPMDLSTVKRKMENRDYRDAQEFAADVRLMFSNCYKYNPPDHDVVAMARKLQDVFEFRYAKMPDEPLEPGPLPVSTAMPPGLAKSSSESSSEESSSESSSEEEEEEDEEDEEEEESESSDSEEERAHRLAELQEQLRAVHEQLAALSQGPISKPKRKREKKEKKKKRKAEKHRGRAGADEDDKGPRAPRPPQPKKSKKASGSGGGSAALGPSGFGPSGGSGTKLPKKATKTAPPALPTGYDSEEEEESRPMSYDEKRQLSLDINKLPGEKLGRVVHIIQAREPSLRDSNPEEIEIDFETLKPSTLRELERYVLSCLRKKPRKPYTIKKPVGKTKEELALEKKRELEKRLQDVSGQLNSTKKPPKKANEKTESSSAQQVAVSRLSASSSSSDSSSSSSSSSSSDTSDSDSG

[2] = target: T1, Bromodomain-containing protein 4 (Homo sapiens, UniProt O60885); experiment: Inhibition of BRD4 bromodomain 1 (unknown origin)
Summary of the method: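 BRD4 BD1 (His6-tagged, E. coli BL21(DE3)-expressed, Ni-NTA purified) at 10 nM with 5 nM FITC-labelled (+)-JQ1 tracer; 50 mM HEPES pH 7.4, 150 mM NaCl, 0.5 mM CHAPS, DMSO 2‰ final; graded inhibitor; 4 h dark equilibration at room temperature; fluorescence anisotropy read (ex 485/em 530 nm). IC50 from two independent experiments in duplicate, mean ± SEM.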

[3] = target: Bromodomain-containing protein 2 (Homo sapiens) (UniProt P25440); experiment: Inhibition of BRD2 bromodomain 2 (unknown origin)
Summary of the method: (§2)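 Bromodomain binding panel (32 bromodomains) screened at 1 μM; primary binding read-out reported as percent of control, lower values meaning stronger binding.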

MM1.S = experiment: Antiproliferative activity against human MM1S cells after 72 hrs by CCK8 or SRB assay; format: functional, cell-based
Summary of the method: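 IC50 against MM.1S cell proliferation was taken as the mean of three independent experiments, each run in triplicate, reported with SEM.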

[4] = Metabolic stability in mouse liver microsomes at 1 uM preincubated for 5 mins followed by NADPH addition and measured after 5 to 30 mins by LC/MS/MS analysis; format: ADME, Microsome
Summary of the method: (§3)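 Liver microsomes (0.5 mg/mL) preincubated 5 min at 37 °C with 1 μM compound in 0.1 M phosphate buffer pH 7.4 containing 1 mM EDTA and 5 mM MgCl2; started with 1 mM NADPH; sampled at 0, 5, 10 and 30 min; quenched with cold acetonitrile; parent remaining quantified by LC/MS/MS.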

Cytochrome P450 2C9 = Cytochrome P450 2C9 (Homo sapiens, UniProt P11712); experiment: Time-dependent inhibition of CYP2C9 in human liver microsomes at 10 uM using diclofenac as substrate preincubated up to 30 mins followed by NADPH generating system addition and measured after 10 mins; format: ADME
Chain of Cytochrome P450 2C9 (P11712 whole entry): as the sequence (P11712 whole entry) above
Summary of the method: (§4)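 Human liver microsomes 0.2 mg/mL, 100 mM phosphate pH 7.4, 10 μM test compound, preincubated 0, 5, 10 and 30 min at 37 °C; then NADPH plus probe cocktail (5 μM midazolam, 50 μM testosterone, 5 μM dextromethorphan, 10 μM diclofenac, 50 μM phenacetin, 50 μM S-(+)-mephenytoin) added; 10 min reaction; kobs in units of 10^-4/min.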

[5] = target: T1, Bromodomain-containing protein 4; experiment: Displacement of 5-FITC labelled (+)-JQ1 from His6-tagged human BRD4 bromodomain 1 expressed in Escherichia coli BL21(DE3) )-codon plus-RIL cells incubated for 4 hrs in dark condition by fluorescence anisotropy binding assay
Cytochrome P450 2D6 = Cytochrome P450 2D6 (Homo sapiens, UniProt P10635); experiment: Time-dependent inhibition of CYP2D6 in human liver microsomes at 10 uM using dextromethorphan as substrate preincubated up to 30 mins followed by NADPH generating system addition and measured after 10 mins; format: ADME; summary of the method: as §4
Chain of Cytochrome P450 2D6 (P10635 whole entry): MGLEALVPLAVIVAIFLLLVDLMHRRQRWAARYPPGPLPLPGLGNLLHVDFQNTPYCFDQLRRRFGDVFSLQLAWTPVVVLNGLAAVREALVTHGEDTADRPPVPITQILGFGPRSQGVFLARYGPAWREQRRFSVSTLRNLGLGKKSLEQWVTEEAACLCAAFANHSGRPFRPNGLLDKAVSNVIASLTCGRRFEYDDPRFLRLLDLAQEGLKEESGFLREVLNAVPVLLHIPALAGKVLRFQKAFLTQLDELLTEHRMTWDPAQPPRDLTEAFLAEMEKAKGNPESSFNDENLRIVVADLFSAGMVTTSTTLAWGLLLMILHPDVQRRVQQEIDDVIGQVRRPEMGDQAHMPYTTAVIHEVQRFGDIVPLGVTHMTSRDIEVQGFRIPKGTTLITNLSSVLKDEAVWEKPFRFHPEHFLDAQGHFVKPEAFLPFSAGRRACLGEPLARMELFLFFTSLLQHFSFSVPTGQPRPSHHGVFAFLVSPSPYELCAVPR

[6] = target: Histone acetyltransferase p300 (Homo sapiens) (UniProt Q09472); experiment: Inhibition of EP300 (unknown origin) at 1 uM; summary of the method: as §2
Cytochrome P450 1A2 = target: T2, Cytochrome P450 1A2 (Homo sapiens, UniProt P05177); experiment: Time-dependent inhibition of CYP1A2 in human liver microsomes at 10 uM using phenacetin as substrate preincubated up to 30 mins followed by NADPH generating system addition and measured after 10 mins; format: ADME; summary of the method: as §4
T2 sequence (P05177 whole entry): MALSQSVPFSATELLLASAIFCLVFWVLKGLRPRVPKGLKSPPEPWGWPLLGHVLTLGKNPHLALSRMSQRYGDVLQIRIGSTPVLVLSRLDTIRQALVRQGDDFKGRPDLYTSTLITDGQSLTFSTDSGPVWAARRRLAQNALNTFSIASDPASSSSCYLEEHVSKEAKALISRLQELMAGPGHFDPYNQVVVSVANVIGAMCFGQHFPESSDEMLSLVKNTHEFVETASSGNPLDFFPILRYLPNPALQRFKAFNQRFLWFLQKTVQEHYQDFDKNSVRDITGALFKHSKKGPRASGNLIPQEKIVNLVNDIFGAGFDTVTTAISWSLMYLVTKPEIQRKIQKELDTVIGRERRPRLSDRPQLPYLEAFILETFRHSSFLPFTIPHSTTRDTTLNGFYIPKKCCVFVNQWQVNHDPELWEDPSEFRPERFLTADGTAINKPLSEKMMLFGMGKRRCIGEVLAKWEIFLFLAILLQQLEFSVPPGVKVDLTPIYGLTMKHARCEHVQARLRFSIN

Cytochrome P450 2C19 = Cytochrome P450 2C19 (Homo sapiens, UniProt P33261); experiment: Time-dependent inhibition of CYP2C19 in human liver microsomes at 10 uM using mephenytoin as substrate preincubated up to 30 mins followed by NADPH generating system addition and measured after 10 mins; format: ADME; summary of the method: as §4
Chain of Cytochrome P450 2C19 (P33261 whole entry): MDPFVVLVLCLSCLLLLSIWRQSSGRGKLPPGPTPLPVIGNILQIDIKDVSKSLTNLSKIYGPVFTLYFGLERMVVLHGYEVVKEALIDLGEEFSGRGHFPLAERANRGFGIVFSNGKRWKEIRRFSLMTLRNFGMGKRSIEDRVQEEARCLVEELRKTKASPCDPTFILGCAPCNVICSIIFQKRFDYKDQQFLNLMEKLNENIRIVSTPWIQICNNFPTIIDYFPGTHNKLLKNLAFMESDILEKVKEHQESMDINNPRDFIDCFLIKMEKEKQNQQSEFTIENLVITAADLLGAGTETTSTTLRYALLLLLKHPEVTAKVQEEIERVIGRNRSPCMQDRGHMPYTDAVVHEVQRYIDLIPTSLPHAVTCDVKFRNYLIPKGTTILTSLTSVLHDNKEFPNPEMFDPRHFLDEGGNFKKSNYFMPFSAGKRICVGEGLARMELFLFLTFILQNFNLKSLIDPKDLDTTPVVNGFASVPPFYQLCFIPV

[7] = Metabolic stability in human liver microsomes at 1 uM preincubated for 5 mins followed by NADPH addition and measured after 5 to 30 mins by LC/MS/MS analysis; format: ADME, Microsome; summary of the method: as §3
[8] = target: T1, Bromodomain-containing protein 4; experiment: Inhibition of BRD4 bromodomain 2 (unknown origin)
Cytochrome P450 3A4 = Cytochrome P450 3A4 (Homo sapiens, UniProt P08684); experiment: Time-dependent inhibition of CYP3A4 in human liver microsomes at 10 uM using midazolam or testosterone as substrate preincubated up to 30 mins followed by NADPH generating system addition and measured after 10 mins; format: ADME; summary of the method: as §4
Chain of Cytochrome P450 3A4 (P08684 whole entry): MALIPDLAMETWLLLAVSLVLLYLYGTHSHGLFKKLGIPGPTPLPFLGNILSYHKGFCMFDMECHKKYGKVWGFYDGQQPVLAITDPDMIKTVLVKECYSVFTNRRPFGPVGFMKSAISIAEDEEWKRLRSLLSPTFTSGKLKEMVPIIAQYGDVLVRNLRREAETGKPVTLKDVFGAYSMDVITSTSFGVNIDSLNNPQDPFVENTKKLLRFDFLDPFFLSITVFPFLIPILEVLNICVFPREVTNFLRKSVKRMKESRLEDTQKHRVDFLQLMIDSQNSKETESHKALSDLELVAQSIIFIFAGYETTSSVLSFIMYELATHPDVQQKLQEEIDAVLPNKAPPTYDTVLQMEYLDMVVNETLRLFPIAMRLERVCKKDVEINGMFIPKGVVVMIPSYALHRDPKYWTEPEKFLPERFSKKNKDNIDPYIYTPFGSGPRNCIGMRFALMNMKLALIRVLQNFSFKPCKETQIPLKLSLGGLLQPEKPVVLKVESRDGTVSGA

[9] = Intrinsic clearance in mouse liver microsomes at 1 uM preincubated for 5 mins followed by NADPH addition and measured after 5 to 30 mins by LC/MS/MS analysis; format: ADME, Microsome; conditions: read-out: CLH; summary of the method: as §3
CYP3A4 = CYP3A4 (Homo sapiens, UniProt P08684); experiment: Reversible inhibition of CYP3A4 in human liver microsomes at 10 uM using midazolam or testosterone as substrate preincubated for 5 mins followed by NADPH addition and measured after 20 mins relative to control; format: ADME; conditions: probe midazolam or testosterone; summary of the method: as §1
Chain of CYP3A4 (P08684 whole entry): as above

[10] = Half life in ICR mouse at 10 mg/kg, po administered via gavage measured after 0.25 to 24 hrs by UPLC/MS analysis; format: ADME, organism-based; conditions: in vivo
Summary of the method: (§5)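 Male ICR mice dosed orally in 1% DMSO/0.5% HPMC vehicle; plasma or brain drug levels used to derive Tmax, Cmax, AUC0-t, AUC0-inf and T1/2.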

[11] = AUC (0 to t) in ICR mouse at 10 mg/kg, po administered via gavage measured after 0.25 to 24 hrs by UPLC/MS analysis; format: ADME, organism-based; parameters: time 0.25-24 hr, dose 10 mg/kg, route oral; conditions: in vivo
Summary of the method: (§6)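 Male ICR mice were dosed orally in 1% DMSO/0.5% HPMC vehicle. Plasma (and brain, where stated) concentrations gave Tmax, Cmax, T1/2, AUC0-t and AUC0-inf.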

[12] = Intrinsic clearance in human liver microsomes at 1 uM preincubated for 5 mins followed by NADPH addition and measured after 5 to 30 mins by LC/MS/MS analysis; format: ADME, Microsome; conditions: read-out: CLH; summary of the method: as §3
[13] = Half life in mouse liver microsomes at 1 uM preincubated for 5 mins followed by NADPH addition and measured after 5 to 30 mins by LC/MS/MS analysis; format: ADME, Microsome; conditions: mouse liver microsomes
CYP1A2 = CYP1A2 (Homo sapiens, UniProt P05177); experiment: Reversible inhibition of CYP1A2 in human liver microsomes at 10 uM using phenacetin as substrate preincubated for 5 mins followed by NADPH generating system addition and measured after 20 mins relative to control; format: ADME; conditions: probe phenacetin; summary of the method: as §1
[14] = Half life in human liver microsomes at 1 uM preincubated for 5 mins followed by NADPH addition and measured after 5 to 30 mins by LC/MS/MS analysis; format: ADME, Microsome
[15] = Tmax in ICR mouse at 10 mg/kg, po administered via gavage measured after 0.25 to 24 hrs by UPLC/MS analysis; format: ADME, organism-based; conditions: in vivo
Summary of the method: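 Male ICR mice dosed orally (3, 10 or 100 mg/kg, per line) in 1% DMSO/0.5% HPMC vehicle; plasma drug levels measured.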

[16] = Cmax in ICR mouse at 10 mg/kg, po administered via gavage measured after 0.25 to 24 hrs by UPLC/MS analysis; format: ADME, organism-based; parameters: dose 10 mg/kg, route oral; conditions: in vivo; summary of the method: as §5
[17] = AUC (0 to infinity) in ICR mouse at 10 mg/kg, po administered via gavage measured after 0.25 to 24 hrs by UPLC/MS analysis; format: ADME, organism-based; parameters: dose 10 mg/kg, route oral, time infinity; conditions: in vivo; summary of the method: as §6
CYP2C19 = CYP2C19 (Homo sapiens, UniProt P33261); experiment: Reversible inhibition of CYP2C19 in human liver microsomes at 10 uM using mephenytoin as substrate preincubated for 5 mins followed by NADPH generating system addition and measured after 20 mins relative to control; format: ADME; conditions: probe mephenytoin; summary of the method: as §1
Chain of CYP2C19 (P33261 whole entry): as the sequence (P33261 whole entry) above

CYP2D6 = CYP2D6 (Homo sapiens, UniProt P10635); experiment: Reversible inhibition of CYP2D6 in human liver microsomes at 10 uM using dextromethorphan as substrate preincubated for 5 mins followed by NADPH generating system addition and measured after 20 mins relative to control; format: ADME; conditions: probe dextromethorphan; summary of the method: as §1
Chain of CYP2D6 (P10635 whole entry): as the sequence (P10635 whole entry) above

Cc1ccc(-n2c(C)nnc2-c2ccc3c(c2)N(C2CCCC2)[C@H](C)C(=O)N3C)cc1
inhibition at 20 min, 10 µM (CYP2C9): > 50% | inhibition activity call (active/inactive) [1]: Active | inhibition [2]: Active | inhibition [3]: Active | IC50 (MM1.S): 3.9 nM | Stability [4]: Stable | TDI (Cytochrome P450 2C9): Not Active | IC50 [5]: 5.2 nM | TDI (Cytochrome P450 2D6): Not Active | inhibition [6]: inactive | TDI (Cytochrome P450 1A2): Not Active | TDI (Cytochrome P450 2C19): Not Active | Stability [7]: Stable | inhibition [8]: Active | TDI (Cytochrome P450 3A4): Not Active

Cc1ccc(-n2nc(C(=O)N3CCN(C)CC3)nc2-c2ccc3c(c2)N(C2CC2)C(C)C(=O)N3C)cc1 (centres undefined)
microsomal CLint at 1 µM [9]: 13 µL/min/mg | inhibition at 20 min, 10 µM (CYP3A4): 12% | half-life [10]: 102 min | AUC(0-t) [11]: 2740 ng·h/mL | microsomal CLint at 1 µM [12]: 22 µL/min/mg | inhibition at 20 min, 10 µM (CYP2C9): 6% | IC50 (MM1.S): 8 nM | TDI (Cytochrome P450 2C9): 19 ×10⁻⁴ /min | IC50 [5]: 9.4 nM | half-life at 1 µM [13]: 107 min | TDI (Cytochrome P450 2D6): 14 ×10⁻⁴ /min | inhibition at 20 min, 10 µM (CYP1A2): 2% | half-life at 1 µM [14]: 62 min | TDI (Cytochrome P450 1A2): 41 ×10⁻⁴ /min | Tmax [15]: 18 min | Cmax [16]: 1230 ng/mL | TDI (Cytochrome P450 2C19): Not Active | AUC(0-inf) [17]: 2760 ng·h/mL | inhibition at 20 min, 10 µM (CYP2C19): 17% | TDI (Cytochrome P450 3A4): 19 ×10⁻⁴ /min

Cc1ccc(-n2cnnc2-c2ccc3c(c2)N(C2CC2)C(C)C(=O)N3C)cc1 (centres undefined)
half-life [10]: 90 min | AUC(0-t) [11]: 161 ng·h/mL | IC50 (MM1.S): 6.7 nM | Stability [4]: Stable | TDI (Cytochrome P450 2C9): Not Active | IC50 [5]: 8.6 nM | TDI (Cytochrome P450 2D6): Not Active | TDI (Cytochrome P450 1A2): Not Active | Tmax [15]: 18 min | Cmax [16]: 163 ng/mL | TDI (Cytochrome P450 2C19): Not Active | AUC(0-inf) [17]: 164 ng·h/mL | Stability [7]: Stable | TDI (Cytochrome P450 3A4): Not Active

Cc1ccc(-n2nc(C(=O)N3CCN(C)CC3)nc2-c2ccc3c(c2)N(C2CCCC2)[C@H](C)C(=O)N3C)cc1
microsomal CLint at 1 µM [9]: 34 µL/min/mg | inhibition at 20 min, 10 µM (CYP3A4): 31% | half-life [10]: 36 min | AUC(0-t) [11]: 58100 ng·h/mL | microsomal CLint at 1 µM [12]: 61 µL/min/mg | inhibition at 20 min, 10 µM (CYP2C9): 30% | inhibition activity call (active/inactive) [1]: Active | inhibition [2]: Active | inhibition [3]: Active | IC50 (MM1.S): 26.1 nM | TDI (Cytochrome P450 2C9): 74 ×10⁻⁴ /min | IC50 [5]: 5.4 nM | half-life at 1 µM [13]: 41 min | TDI (Cytochrome P450 2D6): Not Active | inhibition [6]: inactive | half-life at 1 µM [14]: 23 min | TDI (Cytochrome P450 1A2): 51 ×10⁻⁴ /min | Tmax [15]: 18 min | Cmax [16]: 42900 ng/mL | TDI (Cytochrome P450 2C19): 141 ×10⁻⁴ /min | AUC(0-inf) [17]: 58100 ng·h/mL | inhibition at 20 min, 10 µM (CYP2C19): 19% | inhibition at 20 min, 10 µM (CYP2D6): 3% | inhibition [8]: Active | TDI (Cytochrome P450 3A4): 55 ×10⁻⁴ /min
